From ChEMBL document CHEMBL1136055, “3-Heteroaryl-2-pyridones: benzodiazepine site ligands with functional delectivity for alpha 2/alpha 3-subtypes of human GABA(A) receptor-ion channels” (J Med Chem, 2002)

Legend:
[1] = molecular target: T1, GABA-A receptor; alpha-2/beta-3/gamma-2 (Homo sapiens, UniProt P18507+P28472+P47869); assay: Displacement of [3H]Ro-151788 from human Gamma-aminobutyric acid A receptor alpha-2-beta-3-gamma-2 stably expressed in L(tk-) cells; assay type: cell-based
T1 sequence (P18507 whole entry): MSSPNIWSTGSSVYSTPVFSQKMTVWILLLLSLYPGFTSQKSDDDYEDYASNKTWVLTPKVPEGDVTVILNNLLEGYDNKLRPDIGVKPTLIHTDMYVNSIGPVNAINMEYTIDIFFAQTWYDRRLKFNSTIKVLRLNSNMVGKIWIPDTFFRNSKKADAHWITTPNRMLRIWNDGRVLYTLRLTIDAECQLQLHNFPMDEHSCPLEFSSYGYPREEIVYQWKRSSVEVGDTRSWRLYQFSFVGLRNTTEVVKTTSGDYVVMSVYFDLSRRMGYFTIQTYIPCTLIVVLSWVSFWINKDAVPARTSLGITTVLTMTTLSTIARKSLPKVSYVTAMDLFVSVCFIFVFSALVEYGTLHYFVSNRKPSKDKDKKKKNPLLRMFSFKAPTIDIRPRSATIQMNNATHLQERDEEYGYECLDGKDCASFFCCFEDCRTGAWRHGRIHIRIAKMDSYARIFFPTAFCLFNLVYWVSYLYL
T1 sequence (P28472 whole entry): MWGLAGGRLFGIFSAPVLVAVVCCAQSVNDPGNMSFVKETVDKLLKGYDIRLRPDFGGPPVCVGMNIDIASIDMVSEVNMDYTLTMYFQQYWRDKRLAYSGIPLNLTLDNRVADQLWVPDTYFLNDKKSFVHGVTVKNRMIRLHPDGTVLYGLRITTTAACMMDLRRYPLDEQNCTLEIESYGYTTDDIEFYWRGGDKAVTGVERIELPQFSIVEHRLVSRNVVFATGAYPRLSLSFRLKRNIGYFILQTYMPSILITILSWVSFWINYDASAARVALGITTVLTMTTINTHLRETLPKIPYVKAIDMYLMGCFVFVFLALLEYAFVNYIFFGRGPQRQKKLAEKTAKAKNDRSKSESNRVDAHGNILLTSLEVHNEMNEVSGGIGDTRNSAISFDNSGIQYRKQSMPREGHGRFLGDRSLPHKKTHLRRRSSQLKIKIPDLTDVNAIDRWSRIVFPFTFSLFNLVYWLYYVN
T1 sequence (P47869 whole entry): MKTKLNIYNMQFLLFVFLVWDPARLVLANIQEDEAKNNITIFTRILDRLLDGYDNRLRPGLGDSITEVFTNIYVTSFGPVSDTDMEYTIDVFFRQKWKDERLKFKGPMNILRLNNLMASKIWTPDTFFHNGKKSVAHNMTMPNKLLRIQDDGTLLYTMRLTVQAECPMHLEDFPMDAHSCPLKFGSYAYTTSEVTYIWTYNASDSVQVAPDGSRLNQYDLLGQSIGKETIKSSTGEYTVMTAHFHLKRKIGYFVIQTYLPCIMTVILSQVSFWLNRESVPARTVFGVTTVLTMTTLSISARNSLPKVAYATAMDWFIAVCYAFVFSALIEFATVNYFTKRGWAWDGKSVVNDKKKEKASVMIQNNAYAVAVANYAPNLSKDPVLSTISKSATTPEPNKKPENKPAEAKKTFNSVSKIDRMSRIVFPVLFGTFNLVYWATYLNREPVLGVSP
Method in brief: (§1)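 Competition binding against [3H]Ro15-1788 on cloned human α1/α2/α3/α5 β3γ2S receptors stably expressed in L(tk-) cells. Six to eight test concentrations spaced in half-log steps. Ki given as mean (SEM), n = 3-5, reported to two significant figures.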

[2] = molecular target: T2, GABA-A receptor; alpha-5/beta-3/gamma-2 (Homo sapiens, UniProt P18507+P28472+P31644); assay: Inhibition of [3H]Ro-151788 binding to human GABA A receptor (alpha-5-beta-3-gamma-2) stably expressed in L(tk-) cells.; assay type: cell-based; method in brief: as §1
T2 sequence (P18507 whole entry): T1 sequence (P18507 whole entry)
T2 sequence (P28472 whole entry): T1 sequence (P28472 whole entry)
T2 sequence (P31644 whole entry): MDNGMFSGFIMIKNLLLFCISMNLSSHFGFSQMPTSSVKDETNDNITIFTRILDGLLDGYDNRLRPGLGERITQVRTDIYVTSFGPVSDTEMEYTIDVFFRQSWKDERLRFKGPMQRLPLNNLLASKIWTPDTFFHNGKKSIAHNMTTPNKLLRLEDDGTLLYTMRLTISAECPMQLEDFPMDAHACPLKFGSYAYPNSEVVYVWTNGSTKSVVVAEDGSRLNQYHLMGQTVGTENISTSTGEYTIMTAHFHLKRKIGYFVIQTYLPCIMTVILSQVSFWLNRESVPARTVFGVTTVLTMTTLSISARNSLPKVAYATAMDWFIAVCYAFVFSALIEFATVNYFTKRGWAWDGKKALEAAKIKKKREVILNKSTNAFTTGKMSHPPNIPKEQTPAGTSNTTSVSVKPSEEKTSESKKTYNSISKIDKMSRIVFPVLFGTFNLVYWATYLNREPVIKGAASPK

[3] = molecular target: T3, GABA-A receptor; alpha-1/beta-3/gamma-2 (Homo sapiens, UniProt P14867+P18507+P28472); assay: Inhibition of [3H]Ro-151788 binding to human GABA A receptor (alpha-1-beta-3-gamma-2) stably expressed in L(tk-) cells.; assay type: cell-based
T3 sequence (P14867 whole entry): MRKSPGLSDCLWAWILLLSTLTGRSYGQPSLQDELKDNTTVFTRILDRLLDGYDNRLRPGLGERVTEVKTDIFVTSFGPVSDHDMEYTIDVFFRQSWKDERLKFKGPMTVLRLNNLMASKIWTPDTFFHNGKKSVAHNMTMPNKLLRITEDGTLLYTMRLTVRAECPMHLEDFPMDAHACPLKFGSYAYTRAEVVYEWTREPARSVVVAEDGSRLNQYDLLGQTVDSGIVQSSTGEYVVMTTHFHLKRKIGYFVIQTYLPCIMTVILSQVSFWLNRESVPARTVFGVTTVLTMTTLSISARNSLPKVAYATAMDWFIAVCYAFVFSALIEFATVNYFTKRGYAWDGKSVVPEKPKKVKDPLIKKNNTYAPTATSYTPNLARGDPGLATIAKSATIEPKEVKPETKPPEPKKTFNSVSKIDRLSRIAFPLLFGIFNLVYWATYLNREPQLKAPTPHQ
T3 sequence (P18507 whole entry): T1 sequence (P18507 whole entry)
T3 sequence (P28472 whole entry): T1 sequence (P28472 whole entry)

[4] = molecular target: T4, GABA-A receptor; alpha-3/beta-3/gamma-2 (Homo sapiens, UniProt P18507+P28472+P34903); assay: Binding affinity by displacement of [3H]Ro-151788 from recombinant human gamma-aminobutyric-acid A receptor alpha3,beta3,gamma2 stably expressed in L cells; assay type: cell-based; method in brief: as §1
T4 sequence (P18507 whole entry): T1 sequence (P18507 whole entry)
T4 sequence (P28472 whole entry): T1 sequence (P28472 whole entry)
T4 sequence (P34903 whole entry): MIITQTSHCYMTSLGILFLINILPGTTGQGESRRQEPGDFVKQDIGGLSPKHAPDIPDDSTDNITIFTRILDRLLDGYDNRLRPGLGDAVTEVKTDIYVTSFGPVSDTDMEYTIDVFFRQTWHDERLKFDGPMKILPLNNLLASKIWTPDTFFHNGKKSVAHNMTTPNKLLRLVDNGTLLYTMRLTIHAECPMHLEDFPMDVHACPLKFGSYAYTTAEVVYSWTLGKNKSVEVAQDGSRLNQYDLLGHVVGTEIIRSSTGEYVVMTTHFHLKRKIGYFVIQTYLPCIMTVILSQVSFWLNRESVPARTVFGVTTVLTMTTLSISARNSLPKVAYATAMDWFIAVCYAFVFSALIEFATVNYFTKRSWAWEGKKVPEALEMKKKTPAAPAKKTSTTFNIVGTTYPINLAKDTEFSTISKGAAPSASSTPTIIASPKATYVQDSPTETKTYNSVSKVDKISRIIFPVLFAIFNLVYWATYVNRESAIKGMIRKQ

[5] = molecular target: GABA-A receptor; alpha-3/beta-3/gamma-2 (Homo sapiens) (UniProt P18507+P28472+P34903); assay: Modulatory effect on coapplication with GABA at human Gamma-aminobutyric acid A receptor alpha-3-beta-3-gamma-2 in Xenopus oocytes.; assay type: cell-based; conditions: Oocyte
Method in brief: (§2)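 Two-electrode voltage clamp of Xenopus oocytes transiently expressing human α1, α2 or α3 β3γ2S receptors. Test compound is co-applied with GABA at its EC20 (GABA range 4-30 µM). Result is the % change in GABA current, mean (SEM), n = 3-7, at the stated test compound concentration (µM).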

[6] = molecular target: GABA-A receptor; alpha-1/beta-3/gamma-2 (Homo sapiens) (UniProt P14867+P18507+P28472); assay: Modulatory effect on coapplication with GABA at human Gamma-aminobutyric acid A receptor alpha-1-beta-3-gamma-2 in Xenopus oocyte.; method in brief: as §2
[7] = molecular target: T2, GABA-A receptor; alpha-5/beta-3/gamma-2; assay: Displacement of [3H]Ro-151788 from human GABA-A receptor alpha-5-beta-3-gamma-2 subunits expressed in L(tk-) cells; assay type: cell-based; method in brief: as §1
[8] = molecular target: GABA-A receptor; alpha-2/beta-3/gamma-2 (Homo sapiens) (UniProt P18507+P28472+P47869); assay: Modulatory effect on coapplication with GABA at human Gamma-aminobutyric acid A receptor alpha-2-beta-3-gamma-2 expressed inXenopus oocytes; assay type: cell-based; conditions: Oocyte; method in brief: as §2

COC(=O)c1cc(-c2ccc(OC)cc2)c(-c2ccccn2)n(C)c1=O
Ki [1]: > 667 nM
Ki [2]: > 667 nM
Ki [3]: > 3000 nM
Ki [4]: 510 nM

COc1ccc(-c2cc(-c3ccsc3)c(=O)n(C)c2-c2ccncc2)cc1
Ki [1]: 51 nM
Ki [2]: 450 nM
Ki [3]: 39 nM
Ki [4]: 12 nM
percent modulation of GABA EC20 response [5]: 18%

Cc1csc(-c2cc(-c3ccc(F)cc3)c(-c3ccncc3)n(C)c2=O)n1
percent modulation of GABA EC20 response [6]: 57%
Ki [1]: 8 nM
Ki [2]: 380 nM
Ki [3]: 13 nM
Ki [4]: 3.5 nM
percent modulation of GABA EC20 response [5]: 41%

COc1ccc(-c2cc(-c3nccs3)c(=O)n(C)c2-c2ccncc2)cc1
percent modulation of GABA EC20 response [6]: 56%
Ki [1]: 37 nM
Ki [7]: > 1000 nM
Ki [3]: 45 nM
Ki [4]: 6.2 nM
percent modulation of GABA EC20 response [8]: 67%
percent modulation of GABA EC20 response [5]: 32%

COc1ccc(-c2cc(-c3ccccc3)c(=O)n(C)c2-c2ccncc2)cc1
percent modulation of GABA EC20 response [6]: 45%
Ki [1]: 130 nM
Ki [2]: > 1000 nM
Ki [3]: 83 nM
Ki [4]: 24 nM
percent modulation of GABA EC20 response [5]: 63%

COc1ccc(-c2cc(-c3nc(C)ns3)c(=O)n(C)c2-c2ccncc2)cc1
percent modulation of GABA EC20 response [6]: 117%
Ki [1]: 42 nM
Ki [2]: > 667 nM
Ki [3]: 90 nM
Ki [4]: 25 nM
percent modulation of GABA EC20 response [8]: 97%
percent modulation of GABA EC20 response [5]: 138%

COc1ccc(-c2cc(C#N)c(OC)nc2-c2ccc(N(C)C)cc2)cc1
Ki [1]: > 30000 nM
Ki [2]: > 667 nM
Ki [3]: > 30000 nM
Ki [4]: > 30000 nM

COc1ccc(-c2cc(-c3ncc(C)s3)c(=O)n(C)c2-c2ccncc2)cc1
Ki [1]: 380 nM
Ki [2]: > 1000 nM
Ki [3]: 330 nM
Ki [4]: 250 nM

COC(=O)c1cc(-c2ccc(OC)cc2)c(-c2ccncc2)n(C)c1=O
percent modulation of GABA EC20 response [6]: 3%
Ki [1]: 320 nM
Ki [2]: 390 nM
Ki [3]: 1020 nM
Ki [4]: 79 nM
percent modulation of GABA EC20 response [8]: 8%
percent modulation of GABA EC20 response [5]: -25%

COc1ccc(-c2cc(-c3nc(C)cs3)c(=O)n(C)c2-c2cccnc2)cc1
percent modulation of GABA EC20 response [6]: 78%
Ki [1]: 5 nM
Ki [2]: > 667 nM
Ki [3]: 12.8 nM
Ki [4]: 3.8 nM
percent modulation of GABA EC20 response [5]: 77%

COC(=O)c1cc(-c2ccccc2)c(-c2ccccc2)n(C)c1=O
Ki [3]: 520 nM
Ki [4]: 270 nM

COc1ccc(-c2cc(-c3noc(C4CC4)n3)c(=O)n(C)c2-c2ccncc2)cc1
percent modulation of GABA EC20 response [6]: 120%
Ki [1]: 240 nM
Ki [3]: 310 nM
Ki [4]: 60 nM
percent modulation of GABA EC20 response [8]: 142%
percent modulation of GABA EC20 response [5]: 150%

COC(=O)c1cc(-c2ccccc2)c(-c2ccc(N(C)C)cc2)n(C)c1=O
Ki [1]: 470 nM
Ki [2]: > 667 nM
Ki [3]: 630 nM
Ki [4]: 270 nM

COc1ccc(-c2cc(-c3nc(C4CC4)cs3)c(=O)n(C)c2-c2ccncc2)cc1
percent modulation of GABA EC20 response [6]: 29%
Ki [1]: 24 nM
Ki [2]: > 1000 nM
Ki [3]: 31 nM
Ki [4]: 12 nM
percent modulation of GABA EC20 response [5]: 35%

COc1ccc(-c2cc(-c3noc(C)n3)c(=O)n(C)c2-c2ccncc2)cc1
percent modulation of GABA EC20 response [6]: 111%
Ki [1]: 1100 nM
Ki [7]: 1300 nM
Ki [3]: 260 nM
Ki [4]: 320 nM
percent modulation of GABA EC20 response [5]: 81%
